# Measurements published in the RNAGym collection of RNA variant scans (doi:10.1126/science.aae0568).
# Fewer inactive variants are shown than the library holds.
# B1: tRNA (parent)
# chain: GUUCCGUUGGCGUAAUGGUAACGCGUCUCCCUCCUAAGGAGAAGACUGCGGGUUCGAGUCCCGUACGGAACG
# Variants of: B1
# Experiment: yeast fitness relative to wild type (ratio to wild type); higher = fitter; tRNA-Arg(CCU), competitive growth, 37 C, YPD
# Outline: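 Variants of the tRNA-Arg(CCU) gene, chemically synthesised with a 3% per-site mutation rate at 69 sites, were placed at the native genomic locus in Saccharomyces cerevisiae. The pooled strains were competed in YPD at 37°C for 24 hours in six parallel replicates. Gene amplicons from the start population and from each end population were read by 100-nucleotide paired-end sequencing. Darwinian fitness relative to wild type came from changes in genotype frequencies; genotypes needed ≥ 100 starting reads, and estimates < 0.5 were set to 0.5.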
row,Variant,yeast fitness
1,A20C C24U G44A C60G,≤ 0.5
2,U19C A21G U26G,1.01
3,U19G C33G A37C C49G,≤ 0.5
4,U19G A42C A43C,0.951
5,A20C A21C A45G,≤ 0.5
6,U19C U28C G68C,0.67
7,U19C G41C,0.987
8,A20C A21G A57C,0.531
9,U19A G23C C30A A36G C60U,≤ 0.5
10,U19A G38C C60A,≤ 0.5
11,U19C G44C G58A A65G,0.987
12,U19G C33G U47A,0.542
13,U19G C60U C61G G67A,≤ 0.5
14,A20C A57U A65U,0.571
15,U19C G38C C62G,≤ 0.5
16,U19C C34A,0.76
17,A20C C27U G51C U64A C66U A69C,≤ 0.5
18,U19C C22G A65U,0.547
19,U19C G23C C61G,≤ 0.5
20,A20C A42C G48A,0.591
21,A20C C24G,0.679

row,Variant,yeast fitness
1,U19C C31U C33G G41A C49G U54C,≤ 0.5
2,U19G C24A A40C A45U,≤ 0.5
3,U19C U32C C33G C34U U54A C66U,≤ 0.5
4,U19C A20C A43G C46A C55U A57U C61U,0.592
5,U19C C31A G41C,0.577
6,U19C G56A,0.91
7,U19G A40C,0.732
8,U19G G44A C46G,0.946
9,U19C C31A G50U C62G,≤ 0.5
10,A20C C27U A69U,0.81
11,U19G C49U,0.859
12,U19C C49A C55U,≤ 0.5
13,U19C U26G A36C,≤ 0.5
14,U19C C27U C55G,0.544
15,U19C C31U C34U A57C,≤ 0.5
16,U19C G48C G56A A69C,0.642
17,U19C A20C C31G A65C,≤ 0.5
18,U19G C30U C55U A57G,≤ 0.5
19,U19C A37G C49U,0.566
20,U19C A20G G58A,0.709
21,U19C C55A C66A,≤ 0.5

row,Variant,yeast fitness
1,A20C C24G A42G,0.585
2,A20C A40G C60G,≤ 0.5
3,U19G G50U G58A C66U,0.541
4,U19G G68C,0.802
5,U19C C29G C61U C66A,≤ 0.5
6,U19C C24A G58A,≤ 0.5
7,U19A G25C C33A A37G C55U,≤ 0.5
8,U19C C55A,0.601
9,U19A U26A C29A C46G U54A,0.603
10,U19G C29A A45U,≤ 0.5
11,U19C C29G A40C,≤ 0.5
12,A20C A57G G63A,0.558
13,U19A G25C C33A A37G G68A,≤ 0.5
14,U19C A20C A65U,0.55
15,A20C A36U U53A,≤ 0.5
16,U19A G41A A42G G58U G63C,≤ 0.5
17,U19C G48C,0.922
18,A20C A36C G41C G67C A69G,≤ 0.5
19,U19G C55U,0.762
20,U19G U28G A36U C46U C61U,≤ 0.5
21,U19G C31U U32A A45U A70U,≤ 0.5

row,Variant,yeast fitness
1,U19A U32A A36G,≤ 0.5
2,U19G G52C C62A,≤ 0.5
3,U19A C49G U59C C60G C62G,≤ 0.5
4,U19A U26A,0.907
5,U19A U26C,0.834
6,U19C C27U C29G C34A A42C G58A A65G,≤ 0.5
7,A20C A36U G39C,0.618
8,U19A G39C A69U,0.574
9,U19G C55G C66U,0.536
10,U19A G48A,1.05
11,A20C A21G A45C,0.687
12,U19C U28C C46A A70C,0.545
13,A20C C22G U47G G51C G63A G68C,≤ 0.5
14,U19C C46A C60G G67C,≤ 0.5
15,A20C C22U C66U,0.622
16,U19A C46U A57C A70C,≤ 0.5
17,U19C U28C C46U,0.712
18,U19G A43C G63U U64A,≤ 0.5
19,A20C C24G U64C,0.56
20,U19A G67C,0.74
